Screens as filed in PubChem BioAssay.
Rtt109 HAT inh: inhibitors of Candida albicans Rtt109/Vps75 histone acetyltransferase; inhibition, % at 34.9 µM; 0.16% of 330,000 active; purified Rtt109/Vps75, ThioGlo CoA-SH fluorescence, 4 h; Q5AAJ8;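 active = inhibition of at least 50% in every replicate; inconclusive = best replicate reaches 50% inhibition but some replicates fall short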
Target sequence (Q5AAJ8 whole entry, looked up): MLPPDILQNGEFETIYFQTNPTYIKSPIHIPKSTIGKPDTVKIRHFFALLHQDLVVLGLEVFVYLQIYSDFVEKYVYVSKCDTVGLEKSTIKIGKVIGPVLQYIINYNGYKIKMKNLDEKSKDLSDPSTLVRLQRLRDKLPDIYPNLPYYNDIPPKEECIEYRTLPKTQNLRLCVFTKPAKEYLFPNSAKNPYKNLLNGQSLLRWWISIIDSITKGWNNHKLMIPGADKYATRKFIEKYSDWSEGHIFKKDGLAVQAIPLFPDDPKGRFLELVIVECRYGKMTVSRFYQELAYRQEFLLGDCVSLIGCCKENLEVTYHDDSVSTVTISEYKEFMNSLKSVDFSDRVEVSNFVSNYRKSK
Arr AP2 block: human beta-arrestin and AP2 interaction inhibition; FITC-arrestin peptide / GST-AP2 beads, flow cytometry; AP2 beta2 appendage carries R879A mutation; inhibition, % at 10 µM; 0.31% of 340,000 active;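 active = inhibition above a set limit, near 3 SD of compounds lacking own fluorescence, cut at about 54% in these data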
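Measured by: flow cytometry, FL1 (488/535 nm); Material: AP2 appendage R879A on GSH beads; Evaluation: percent response; Timing: pre-incubation 12 min, peptide binding 1 h, room temperature; Also added: 50 nM FITC-arrestin peptide; Medium: PBS with 0.05% Tween 20 and 0.1% BSA.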
Env fusion inh: inhibitors of HIV Env-mediated cell fusion | HeLa-JRFL Env/CEM21 cell fusion, luciferase | inhibition, % at 12.3 µM | 1.1% of 360,000 active | AID 651610;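 active = mean replicate inhibition score of at least 50 and every replicate individually at or above 50; inconclusive = only one of the two criteria met; inactive = mean below 50 and not all replicates reaching 50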
Glyco luc inh: blocks N-linked glycosylation in D54 reporter cells | 0.23% of 360,000 active | D54 ERlucT glycosylation luciferase reporter, 24 h; percent of 100 nM tunicamycin response | reporter increase, % at 12.5 µM | AID 588692;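 active = mean luciferase reporter signal, scaled so untreated is 0 and the glycosylation-blocking control 100, at or above a set limit in every replicate; inconclusive = mean reaches the limit but not every replicate does; inactive = mean below the limit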;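 also: luciferase carries N-glycosylation sites so blocking glycosylation raises the light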
PfHsp90 set2: reduces growth (ATP signal) of yeast expressing P. falciparum Hsp90; S. cerevisiae expressing PfHsp90, BacTiter-Glo ATP, 48 h; yeast lacking PDR1 and PDR3 efflux regulators; inhibition, % at 9.4 µM; 0.32% of 310,000 active; AID 504621;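 active = every replicate shows inhibition above about 80%, whatever the replicate mean, limit read from the data; inconclusive = mean inhibition reaches the set limit but some replicate falls short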
PAX8 reporter: inhibitors of PAX8 transcriptional activity in RMG-I cells; RMG-I TPO-luciferase reporter, SteadyGlo, 24 h; inhibition, % at 12.6 µM; 1.2% of 360,000 active; AID 652154;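 active = mean replicate inhibition at least 60% with every replicate also reaching 60%; inconclusive = only one of the two criteria is met; inactive = mean below 60% and not all replicates reaching 60%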;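 also: luciferase light reporting Pax8 driven TPO promoter activity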
Numbers stand for hits; [ ] = remark or other dose. Most compounds without a hit are left out; they make up all but 2.3% or so of the library.

How did S=C(NCCSCc1ccc(Cl)cc1Cl)Nc1ccccc1 do in these assays?
Rtt109 HAT inh: inactive; Arr AP2 block: inactive; Env fusion inh: inactive; Glyco luc inh: inactive; PfHsp90 set2: inactive

Results for CO[C@@H]1CN(C)C(=O)c2cc(NC(=O)C3CCCCC3)ccc2OC[C@@H](C)N(Cc2nccs2)C[C@@H]1C ?
Env fusion inh: inactive; PAX8 reporter: inactive

How did COc1ccc(NC(=O)N(C)C[C@@H]2Oc3cc(C#CCC(C)C)ccc3S(=O)(=O)N([C@@H](C)CO)C[C@@H]2C)cc1 do in these assays?
PAX8 reporter: 65

What do the screens show for `O=C(C[C@H]1CC[C@@H]2[C@H](COC[C@H](O)CN2C(=O)Nc2ccc(Cl)c(Cl)c2)O1)NCc1ccc(Cl)cc1`?
PAX8 reporter: inactive

Results for C[C@@H]1CN([C@@H](C)CO)C(=O)c2cccc(NC(=O)c3cnccn3)c2O[C@H]1CN(C)Cc1ccc(Cl)c(Cl)c1 ?
Env fusion inh: 63[16.7 µM]; PAX8 reporter: inactive

How did CC1(C(=O)NCc2ccccc2)CCC(=O)N1C1CCN(Cc2ccccc2)CC1 (stereo not drawn) do in these assays?
Env fusion inh: inconclusive; PAX8 reporter: inactive

What do the screens show for `O=C1c2ccccc2NC(c2ccc(-c3ccc(F)cc3)o2)N1O` (stereo not drawn)?
Rtt109 HAT inh: inactive; Arr AP2 block: inactive; Env fusion inh: inactive; Glyco luc inh: inactive; PfHsp90 set2: inactive; PAX8 reporter: inactive

Results for C[C@@H]1CCCCO[C@H](CN(C)S(=O)(=O)c2ccc(Cl)cc2)[C@H](C)CN([C@H](C)CO)C(=O)c2cc(NS(=O)(=O)c3cccs3)ccc2O1 ?
Env fusion inh: inactive; PAX8 reporter: inactive

What do the screens show for `COc1ccc(-c2csc(Nc3cccc(C)n3)n2)cc1`?
Rtt109 HAT inh: inactive; Arr AP2 block: inactive; Env fusion inh: inactive; Glyco luc inh: inactive; PfHsp90 set2: inactive; PAX8 reporter: inactive

Results for CCN1CCN(Cc2ccc(NC(=O)c3cccc(-c4ccc5nc(NC(=O)C6CC6)sc5n4)c3)cc2C(F)(F)F)CC1 ?
Env fusion inh: inactive; PAX8 reporter: 80

Results for O=C1[C@H](Cc2ccccc2)NCCCC[C@H](c2ccc(Cl)cc2)N1Cc1ccccc1 ?
Rtt109 HAT inh: inactive; Arr AP2 block: inactive; Env fusion inh: 86; Glyco luc inh: inactive; PfHsp90 set2: inactive; PAX8 reporter: inactive

How did COc1ccc(-c2cnc3c(NC=O)cc(-c4ccc(F)cc4)cn23)cc1OC do in these assays?
Env fusion inh: inactive; Glyco luc inh: inactive; PAX8 reporter: 69.2

Results for Cc1noc(C)c1S(=O)(=O)Nc1ccc2c(c1)C(=O)N([C@@H](C)CO)C[C@@H](C)[C@H](CN(C)Cc1ccc(C(F)(F)F)cc1)OCCCC[C@H](C)O2 ?
Env fusion inh: inactive; PAX8 reporter: 64

What do the screens show for `Cc1ccc(S(=O)(=O)N(C)C[C@H]2OCCCC[C@H](C)Oc3ccc(NS(=O)(=O)c4cccs4)cc3C(=O)N([C@@H](C)CO)C[C@H]2C)cc1`?
Env fusion inh: inactive; PAX8 reporter: inactive

Results for COc1ccc(NC(=O)c2ccc(Cl)c(S(=O)(=O)N3CCc4ccccc4C3)c2)cn1 ?
Rtt109 HAT inh: inactive; Arr AP2 block: inactive; Env fusion inh: 92; Glyco luc inh: inactive; PfHsp90 set2: inactive; PAX8 reporter: inactive

How did COc1ccccc1NC(=O)N[C@@H]1CC[C@H](CCn2cc(-c3ccccc3OC)nn2)O[C@@H]1CO do in these assays?
Env fusion inh: inactive; PAX8 reporter: inactive

Results for O=C(C1CC1)N1CC(=O)N2[C@H](C1)[C@H](c1ccc(C#Cc3cccc(F)c3)cc1)[C@@H]2CO ?
PAX8 reporter: 68.6

What do the screens show for `CC(=O)N1N=C(c2ccc3ccccc3c2)OC1(C)C`?
Rtt109 HAT inh: inactive; Arr AP2 block: inactive; Env fusion inh: inactive; Glyco luc inh: inactive; PfHsp90 set2: inactive; PAX8 reporter: inactive

How did CCCCCc1ccc(OCCCC[n+]2cccc(C)c2)c(CCCCC)c1 do in these assays?
Rtt109 HAT inh: 73; Arr AP2 block: inactive; Env fusion inh: 56; Glyco luc inh: inactive; PfHsp90 set2: inactive; PAX8 reporter: 94

Results for COc1ccc2c(c1)C=C(C(=O)NCc1ccc(Cl)cc1)CO2 ?
Rtt109 HAT inh: inactive; Arr AP2 block: inactive; Env fusion inh: inactive; Glyco luc inh: inactive; PfHsp90 set2: 98

What do the screens show for `C[C@@H]1CN([C@@H](C)CO)C(=O)c2cc(Br)cnc2O[C@H]1CN(C)C(=O)C1CCC1`?
Env fusion inh: inactive

What do the screens show for `COc1cccc(NC(=O)C[C@H]2CC[C@@H]3[C@H](COc4ccc(NS(=O)(=O)c5cccc(F)c5)cc4C(=O)N3C)O2)c1`?
Env fusion inh: inactive; PAX8 reporter: inactive

What do the screens show for `COC(=O)C1=C(C)N(Cc2cccc(C(F)(F)F)c2)C(=NCC2CC2)NC1c1cccc(C(F)(F)F)c1` (stereo not drawn)?
Env fusion inh: inactive; PAX8 reporter: 89

Results for O=C(Nc1ccccc1)c1ccccc1NC(=O)c1ccccc1[N+](=O)[O-] ?
Rtt109 HAT inh: 50; Arr AP2 block: inactive; Env fusion inh: inactive; Glyco luc inh: inactive; PfHsp90 set2: inactive; PAX8 reporter: inactive

Results for Cc1noc(C)c1CSCC(=O)Nc1cc(S(=O)(=O)N2CCCCC2)ccc1OC(C)C ?
Rtt109 HAT inh: inactive; Arr AP2 block: inactive; Env fusion inh: inactive; Glyco luc inh: inactive; PfHsp90 set2: inactive; PAX8 reporter: inactive

What do the screens show for `O=C(Nc1cc2c3c(c1)CC(=O)N3CCC2)c1ccc(Cl)cc1`?
Rtt109 HAT inh: inactive; Arr AP2 block: inactive; Env fusion inh: 85; Glyco luc inh: inactive; PfHsp90 set2: inactive; PAX8 reporter: inactive

How did COC(=O)C1=C(C)N(Cc2cccc(C(F)(F)F)c2)C(=NCc2cc(OC)c(OC)c(OC)c2)NC1c1cccc(C(F)(F)F)c1 (stereo not drawn) do in these assays?
Env fusion inh: inactive; PAX8 reporter: 85

Results for C[C@H](CO)N1C[C@H](C)[C@H](CN(C)CC2CC2)OCc2cnnn2CCCC1=O ?
PAX8 reporter: inactive

What do the screens show for `COc1ccc(NC(=O)Nc2ccc3c(c2)CC(=O)N([C@H](C)CO)C[C@H](C)[C@@H](CN(C)Cc2ccc(Oc4ccccc4)cc2)O3)cc1`?
Env fusion inh: inactive; PAX8 reporter: 69

How did Cc1ccc(C)c(S(=O)(=O)N2CCN(Cc3ccc(O)c4ncccc34)CC2)c1 do in these assays?
Rtt109 HAT inh: inactive; Arr AP2 block: inactive; Env fusion inh: inactive; Glyco luc inh: inactive; PfHsp90 set2: inactive; PAX8 reporter: 73
